From paper PMC6937391 (Leukemia research, 2019)

Tests used:
[1] = system: MM.1S cells; test: Cell viability assay; type: cell-based; conditions: Homo sapiens, MM1.S, 24 h, read-out: EC50 (cell viability)
How it was run: (§1)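 Cells kept in RPMI 1640 with 10% heat-inactivated FBS and penicillin/streptomycin at 37°C, 5% CO2. Plated 24 h before a 24 h exposure to test compound diluted from DMSO stock; vehicle controls got 1% DMSO. CellTiter-Glo added, equilibrated 5 min at 37°C, luminescence read at 470 nm (1 s). Survival as % of untreated control; EC50 from 3- or 4-parameter nonlinear regression.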

[2] = system: MM.1S BzR cells; test: Cell viability assay; type: cell-based; conditions: Homo sapiens, MM1.S, 24 h, read-out: EC50 (cell viability)
[3] = system: U266 cells; test: Cell viability assay; type: cell-based; conditions: Homo sapiens, U-266, 24 h, read-out: EC50 (cell viability)
How it was run: as §1

[4] = system: U266 BzR cells; test: Cell viability assay; type: cell-based; conditions: Homo sapiens, U-266, 24 h, read-out: EC50 (cell viability)
[5] = system: Granta cells; test: Cell viability assay; type: cell-based; conditions: 24 h, read-out: EC50 (cell viability)
How it was run: as §1

[6] = system: Granta BzR cells; test: Cell viability assay; type: cell-based; conditions: 24 h, read-out: EC50 (cell viability)
[7] = system: Mino cells; test: Cell viability assay; type: cell-based; conditions: Homo sapiens, 24 h, read-out: EC50 (cell viability)
How it was run: as §1

[8] = system: Mino BzR cells; test: Cell viability assay; type: cell-based; conditions: Homo sapiens, 24 h, read-out: EC50 (cell viability)
[9] = biological target: C-L (β1) proteasomal sub-catalytic activity (Homo sapiens, UniProt P28072); test: Cell-based proteasome activity assay; conditions: Ki50 C-L (β1), 24 h treatment
[10] = biological target: T-L (β2) proteasomal sub-catalytic activity (Homo sapiens, UniProt Q99436); test: Cell-based proteasome activity assay; conditions: Ki50 T-L (β2), 24 h treatment

| EC50 [1] [nM] | EC50 [2] [nM] | EC50 [3] [nM] | EC50 [4] [nM] | Ki ([9]; ARD cells) [nM] | Ki ([9]; MM.1R cells) [nM] | Ki ([9]; U266 cells) [nM] | Ki ([10]; ARD cells) [nM] | Ki ([10]; MM.1R cells) [nM] | Ki ([10]; U266 cells) [nM] | SMILES | EC50 [5] [nM] | EC50 [6] [nM] | EC50 [7] [nM] | EC50 [8] [nM] |
| --- | --- | --- | --- | --- | --- | --- | --- | --- | --- | --- | --- | --- | --- | --- |
| 5.5 ± 0.2 | 27.7 ± 1.6 | 6.9 ± 0.5 | 10.9 ± 1.4 |  |  |  |  |  |  | CC(C)C[C@H](NC(=O)[C@H](CCc1ccccc1)NC(=O)CN1CCOCC1)C(=O)N[C@@H](Cc1ccccc1)C(=O)N[C@@H](CC(C)C)C(=O)[C@@]1(C)CO1 [CAR, carfilzomib] | 11.7 ± 0.3 | 24.2 ± 1.4 | 6.3 ± 0.3 | 20.7 ± 0.7 |
| 2.31 ± 0.03 | 28.4 ± 0.6 | 2.7 ± 0.2 | 14.1 ± 2 |  |  |  |  |  |  | CC(C)C[C@H](NC(=O)[C@H](Cc1ccccc1)NC(=O)c1cnccn1)B(O)O [BTZ, bortezomib] | 14.9 ± 1.6 | 51.5 ± 9.3 | 10 ± 0.4 | 23.4 ± 1.1 |
| 25.5 ± 0.9 | 449 ± 23 | 34.7 ± 2.1 | 169 ± 15 | 19.6 ± 8.32 | 7.41 ± 1.59 | 16.1 ± 4.01 | 92.8 ± 19.1 | 29.3 ± 7.83 | 74.9 ± 16.8 | CC(C)C[C@H](NC(=O)CNC(=O)c1cc(Cl)ccc1Cl)B(O)O [IXA, ixazomib] | 147 ± 12 | 774 ± 150 | 97.6 ± 4.6 | 336 ± 30 |
